From ChEMBL document CHEMBL4376883, “Discovery and Optimization of Small Molecules Targeting the Protein-Protein Interaction of Heat Shock Protein 90 (Hsp90) and Cell Division Cycle 37 as Orally Active Inhibitors for the Treatment of Colorectal Cancer” (J Med Chem, 2020) come the findings set out here.

The nature of series [1]: Effect on HSP70 in human HCT116 cells up to 10 uM measured after 24 hrs by Western blot analysis. Format: cell-based. An outline of the steps:
(§1)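 HCT116 cells treated with 0, 1, 5 or 10 µM for 24 h, or with 10 µM for 0, 4, 12, 24 or 48 h. Lysates separated by SDS-PAGE and blotted. Membranes blocked in 5% milk, primary antibodies overnight at 4 °C, HRP secondaries, chemiluminescent detection.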
(In general: In western blotting, separated proteins are transferred to a membrane and probed.)

The nature of series [2]: Stability of the compound in mouse plasma assessed as parent compound remaining at 1 uM measured immediately by LC-MS/MS analysis. The conditions noted are these: read-out: Stability. Format: ADME, cell-free. In a few lines:
(§2)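 Compound diluted from 10 mM DMSO stock to 1 μM in mouse or human plasma and held at 37 °C in a water bath. Reactions were stopped with acetonitrile at 0, 10, 30, 60 and 90 min. Parent compound was quantified by LC-MS/MS as % remaining.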

A short description of series [3]: Stability of the compound in mouse plasma assessed as parent compound remaining at 1 uM measured after 10 mins by LC-MS/MS analysis. As to conditions: read-out: Stability; call rule not given here. Format: ADME, cell-free. An outline of the steps: as §2
Series [4] can be described thus: AUC (0 to t) in plasma of human HCT116 cells xenografted BALB/c mouse at 80 mg/kg, po administered as single dose by LC-MS/MS analysis. Format: ADME, organism-based. An outline of the steps: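 Tumour-bearing mice (n = 6 per group) given one oral dose of 80 mg/kg. Blood and tumour collected into heparinized tubes at 0, 0.25, 0.5, 1, 2, 4, 8, 12 and 24 h. Plasma obtained by centrifugation at 3000 rpm for 10 min. Samples stored at -80 °C and quantified by LC-MS/MS.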
A general note: In xenograft studies the graft and the host belong to different species.

Series [5] is described as follows: Distribution coefficient, log D of the compound at pH 7.4 by potentiometric titration method. As to conditions: octanol/water. Format: physicochemical. An outline of the steps:
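log D at pH 7.4 measured by potentiometric titration on a Gemini Profiler.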

The test system of a further series is A549. The series can be described thus: Antiproliferative activity against human A549 cells measured after 72 hrs by CCK8 assay. The format is functional, cell-based. The conditions noted are these: A549, 72 h. In a few lines: (§3)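 Cells grown in RPMI 1640 with 10% FBS at 37 °C, 5% CO2; STR-authenticated and mycoplasma-checked. Seeded at 3000-5000 cells/well and left 24 h. Serial compound dilutions added for 72 h, with matched DMSO as control. Viability read by CCK8 kit using the standard protocol. IC50 values derived from at least three parallel experiments.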
A general note: Tetrazolium dyes change colour on reduction, which living cells bring about.

Series [6] can be described thus: Half life in tumor of human HCT116 cells xenografted BALB/c mouse at 80 mg/kg, po administered as single dose by LC-MS/MS analysis. The format is ADME, organism-based, Neoplasm. An outline of the steps: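 Single oral dose of 80 mg/kg given to BALB/c nude mice (n = 6 per group) carrying flank HCT116 xenografts. Blood and tumor were collected at 0, 0.25, 0.5, 1, 2, 4, 8, 12 and 24 h. Blood went into heparinized tubes and was spun at 3000 rpm for 10 min to give plasma. Samples were stored at -80 °C, then drug levels in plasma and tumor were measured by LC-MS/MS.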

For series [7], the target named is T1, Heat shock protein HSP90 (Homo sapiens, UniProt P07900+P08238). The series can be described thus: Inhibition of recombinant full-length HSP90 ATPase activity N-terminal domain (9 to 236 residues) (unknown origin) expressed in Escherichia coli BL21 (DE3) measured after 1 hr by ADP hunter plus assay.
Series [8] is described as follows: Half life in human liver microsomes at 10 uM preincubated for 5 mins followed by NADPH addition by LC-MS/MS analysis. Format: ADME, Microsome. In a few lines: (§4)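 Compound at 10 µM preincubated 5 min at 37 °C with human or mouse liver microsomes (0.5 mg/mL) in 100 mM phosphate, pH 7.4. Reaction started with 1 mM NADPH, stopped with cold acetonitrile, centrifuged and analysed by LC-MS/MS.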

Series [9] relates to HCT-116. Put plainly: Effect on HSP90 expression in human HCT116 cells at 10 uM measured up to 48 hrs by Western blot analysis. The conditions noted are these: hct-116, 48 h. The format is cell-based. An outline of the steps:
as §1

Series [10] has as its target T2, Glucocorticoid receptor (Homo sapiens, UniProt P04150).
T2 sequence (P04150 whole entry): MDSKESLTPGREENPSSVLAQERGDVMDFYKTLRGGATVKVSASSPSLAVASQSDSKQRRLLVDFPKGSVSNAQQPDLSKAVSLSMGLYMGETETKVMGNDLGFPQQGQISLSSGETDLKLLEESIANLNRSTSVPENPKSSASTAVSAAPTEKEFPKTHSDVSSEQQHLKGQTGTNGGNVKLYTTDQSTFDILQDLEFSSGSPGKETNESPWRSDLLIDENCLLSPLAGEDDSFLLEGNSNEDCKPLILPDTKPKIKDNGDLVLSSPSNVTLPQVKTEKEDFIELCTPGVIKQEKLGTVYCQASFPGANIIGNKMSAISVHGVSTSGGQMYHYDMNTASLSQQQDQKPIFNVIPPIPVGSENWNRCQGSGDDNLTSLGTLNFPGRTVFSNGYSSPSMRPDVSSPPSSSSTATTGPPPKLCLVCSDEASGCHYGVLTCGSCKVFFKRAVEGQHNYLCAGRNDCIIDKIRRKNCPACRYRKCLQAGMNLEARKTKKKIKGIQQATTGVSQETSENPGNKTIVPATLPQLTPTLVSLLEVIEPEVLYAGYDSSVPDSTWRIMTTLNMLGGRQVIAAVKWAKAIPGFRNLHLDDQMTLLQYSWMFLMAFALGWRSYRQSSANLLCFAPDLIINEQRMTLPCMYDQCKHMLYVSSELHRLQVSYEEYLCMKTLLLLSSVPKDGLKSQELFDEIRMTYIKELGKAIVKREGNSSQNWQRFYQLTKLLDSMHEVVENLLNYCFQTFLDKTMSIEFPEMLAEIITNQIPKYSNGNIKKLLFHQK
The series can be described thus: Effect on glucocorticoid receptor in human HCT116 cells up to 10 uM measured after 24 hrs by Western blot analysis. The format is ADME, cell-based. An outline of the steps:
as §1

A short description of series [11]: Stability of the compound in mouse plasma assessed as parent compound remaining at 1 uM measured after 30 mins by LC-MS/MS analysis. Format: ADME, cell-free. The conditions noted are these: read-out: Stability. An outline of the steps:
as §2

Series [12] has as its target T2, Glucocorticoid receptor. The series can be described thus: Effect on glucocorticoid receptor in human HCT116 cells at 10 uM measured up to 48 hrs by Western blot analysis. The format is ADME, cell-based. An outline of the steps: as §1
Series [13] in a line: Half life in mouse liver microsomes at 10 uM preincubated for 5 mins followed by NADPH addition by LC-MS/MS analysis. Format: ADME, Microsome. In a few lines:
as §4

A short description of series [14]: Stability of the compound in human plasma assessed as parent compound remaining at 1 uM measured immediately by LC-MS/MS analysis. The format is ADME, cell-free. The conditions noted are these: read-out: Stability. In a few lines:
as §2

In series [15] the test system is HCT-116. The series can be described thus: Effect on CDC37 expression in human HCT116 cells at 10 uM measured up to 48 hrs by Western blot analysis. The format is cell-based. As to conditions: hct-116, 48 h. An outline of the steps:
as §1

Series [16] deals with T1, Heat shock protein HSP90. Put plainly: Binding affinity to recombinant […] biotinylated-HSP90 N-terminal domain (9 to 236 residues) (unknown origin) expressed in Escherichia coli BL21 (DE3) by biolayer interferometry. An outline of the steps:
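Biotinylated Hsp90 (100 µg/mL) loaded onto streptavidin sensors prewetted 10 min in PBS with 0.05% BSA and 0.01% Tween 20. Analyte binding measured at 28 °C. Double reference subtraction applied; data fitted to a 1:1 model with K_D = K_off/K_on.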

In another series the test system is L02. Put plainly: Cytotoxicity against human L02 cells measured after 72 hrs by CCK8 assay. Format: functional, cell-based. As to conditions: L02, 72 h. An outline of the steps:
as §3

Series [17] in a line: Stability of the compound in human plasma assessed as parent compound remaining at 1 uM measured after 60 mins by LC-MS/MS analysis. Format: ADME, cell-free. As to conditions: read-out: Stability. In a few lines:
as §2

Regarding `Cc1cc(C)c(S(=O)(=O)N(CC(=O)O)c2ccc(Nc3ccnc(N4CCNCC4)n3)cc2)c(C)c1`, the Activity entry (in series [1]; with HCT-116 [9]; on Glucocorticoid receptor [10]; at Glucocorticoid receptor [12]; in the series with HCT-116 [15]) was “Non-Toxic” each time. Moreover, the remaining at 0 min, 1 µM in series [2] and in series [14] was 100% each time. Further, in series [3], the remaining at 10 min, 1 µM was 100%. The AUC(0-t) in [4] was 533 µg·h/mL. The compound further yielded a logD in [5] of 1.93. Moreover, the IC50 in the series with A549 is above 50 µM; at Heat shock protein HSP90 [7] it was above 100 µM; in the series with L02 it was above 50 µM. In addition, in [6], the half-life was 4.66 h. Also, the half-life at 10 µM in series [8] was found to be 2.08 h; in series [13] it was 1.6 h. Besides, in series [11], the remaining at 0.5 h, 1 µM is 102%. In addition, the Kd on Heat shock protein HSP90 [16] came out at 0.5 µM. For the same compound, the remaining at 1 h, 1 µM in series [17] was 102%.

For orientation: AUC(0-t) means the area under the concentration-time curve up to a stated or last time point. Usually logD stands for the decadic logarithm of the distribution of all forms, ionised or not, between an organic phase and buffer at a given pH. Higher therefore signals higher lipophilicity. Usually IC50 stands for the concentration that inhibits the measured activity by half. As usually defined, the half-life is the time in which the quantity being followed falls by half. As usually defined, the Kd is a measure of binding affinity in units of concentration.
